Source: ChEMBL document CHEMBL1123067, “Evaluation of the brain-specific delivery of radioiodinated (iodophenyl)alkyl-substituted amines coupled to a dihydropyridine carrier” (J Med Chem, 1985)

What was measured:
Assay type in all cases: ADME, organism-based
[1] = tested on: Rattus norvegicus; test: Distribution of radioactivity in brain tissues of Sprague-Dawley rats after 5 min injecton by intravenously; 0.02-0.03; settings: in vivo, iv
Summary of the method: (§1)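 Female Sprague-Dawley rats, 10–12 weeks old (170–200 g), fed ad libitum. The ¹²⁵I-labelled agent was dissolved in minimal Me2SO, diluted with saline to a final 20% Me2SO, filtered (0.22 μm), and injected into a lateral tail vein under ether anaesthesia. Tissues were counted against samples of the injected solution and expressed as % injected dose/g (mean, range). Brain/blood ratio is from the means.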

[2] = tested on: Rattus norvegicus; test: Distribution of radioactivity in kidney tissues of Sprague-Dawley rats after 60 min injecton by intravenously; 0.48-0.72; settings: in vivo, iv, 1 h
[3] = tested on: Rattus norvegicus; test: Distribution of radioactivity in blood tissues of Sprague-Dawley rats after 15 min injecton by intravenously; 0.35-0.37; settings: in vivo, iv, 0.25 h; summary of the method: as §1
[4] = tested on: Rattus norvegicus; test: Distribution of radioactivity in liver tissues of Sprague-Dawley rats after 15 min injecton by intravenously; 4.01-4.81; settings: in vivo, iv, 0.25 h
[5] = tested on: Rattus norvegicus; test: Distribution of radioactivity in brain tissues of Sprague-Dawley rats after 60 min injecton by intravenously; 0.02-0.03; settings: in vivo, iv, 1 h; summary of the method: as §1
[6] = tested on: Rattus norvegicus; test: Distribution of radioactivity in brain tissues of Sprague-Dawley rats after 15 min injecton by intravenously; 0.03-0.03; settings: in vivo, iv, 0.25 h; summary of the method: as §1
[7] = tested on: Rattus norvegicus; test: Distribution of radioactivity in kidney tissues of Sprague-Dawley rats after 5 min injecton by intravenously; 13.02-19.07; settings: in vivo, iv
[8] = tested on: Rattus norvegicus; test: Distribution of radioactivity in blood tissues of Sprague-Dawley rats after 5 min injecton by intravenously; 0.34-0.48; settings: in vivo, iv; summary of the method: as §1
[9] = tested on: Rattus norvegicus; test: Distribution of radioactivity in heart tissues of Sprague-Dawley rats after 15 min injecton by intravenously; 0.24-0.28; settings: in vivo, iv, 0.25 h; summary of the method: as §1
[10] = tested on: Rattus norvegicus; test: Distribution of radioactivity in lung tissues of Sprague-Dawley rats after 5 min injecton by intravenously; 0.47-0.56; settings: in vivo, iv
[11] = tested on: Rattus norvegicus; test: Distribution of radioactivity in heart tissues of Sprague-Dawley rats after 5 min injecton by intravenously; 0.24-0.29; settings: in vivo, iv
[12] = tested on: Rattus norvegicus; test: Distribution of radioactivity in liver tissues of Sprague-Dawley rats after 5 min injecton by intravenously; 6.76-10.44; settings: in vivo, iv
[13] = tested on: Rattus norvegicus; test: Distribution of radioactivity in lung tissues of Sprague-Dawley rats after 15 min injecton by intravenously; 0.4-0.54; settings: in vivo, iv, 0.25 h
[14] = tested on: Rattus norvegicus; test: Distribution of radioactivity in lung tissues of Sprague-Dawley rats after 60 min injecton by intravenously; 0.3-0.36; settings: in vivo, iv, 1 h
[15] = tested on: Rattus norvegicus; test: Distribution of radioactivity in kidney tissues of Sprague-Dawley rats after 15 min injecton by intravenously; 1.12-2.04; settings: in vivo, iv, 0.25 h
[16] = tested on: Rattus norvegicus; test: Distribution of radioactivity in heart tissues of Sprague-Dawley rats after 60 min injecton by intravenously; 0.19-0.23; settings: in vivo, iv, 1 h
[17] = tested on: Rattus norvegicus; test: Distribution of radioactivity in blood tissues of Sprague-Dawley rats after 60 min injecton by intravenously; 0.25-0.32; settings: in vivo, iv, 1 h; summary of the method: as §1
[18] = tested on: Rattus norvegicus; test: Distribution of radioactivity in liver tissues of Sprague-Dawley rats after 60 min injecton by intravenously; 0.75-1.14; settings: in vivo, iv, 1 h

## C[n+]1cccc(C(=O)NCCc2ccc([125I])cc2)c1
[1]
  Distribution: 0.03%
[2]
  Distribution: 0.56%
[3]
  Distribution: 0.36%
[4]
  Distribution: 4.33%
[5]
  Distribution: 0.02%
[6]
  Distribution: 0.03%
[7]
  Distribution: 16.46%
[8]
  Distribution: 0.39%
[9]
  Distribution: 0.26%
[10]
  Distribution: 0.47%
[11]
  Distribution: 0.25%
[12]
  Distribution: 8.03%
[13]
  Distribution: 0.47%
[14]
  Distribution: 0.32%
[15]
  Distribution: 1.46%
[16]
  Distribution: 0.2%
[17]
  Distribution: 0.27%
[18]
  Distribution: 0.93%
